Results as given in ChEMBL document CHEMBL4732146, “Nitric oxide-donating and reactive oxygen species-responsive prochelators based on 8-hydroxyquinoline as anticancer agents” (Eur J Med Chem, 2021).
The source made the active and inactive calls. The calls are words filed in the database; no cut-off is given here.

Key:
PANC-1 [1] = assay: Cytotoxicity against human PANC-1 cells assessed as reduction in cell viability measured after 48 hrs by MTT assay; type: functional, cell-based; details: PANC-1, 48 h
In short: (§1)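 Cells seeded 6 × 10⁴ per well, cultured 24 h at 37 °C under 5% CO₂, then exposed to compound for 48 h, with or without 50 µM CuCl₂ or FeCl₃ co-incubation. MTT added for 4 h at 37 °C, formazan dissolved in DMSO, A490 read. IC50 reported as mean (SD), n = 3.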

SW1990 [2] = assay: Cytotoxicity against human SW1990 cells assessed as reduction in cell viability measured after 48 hrs by MTT assay; type: functional, cell-based; details: SW1990, 48 h; in short: as §1
PANC-1 [3] = assay: Cytotoxicity against human PANC-1 cells assessed as reduction in cell viability measured after 48 hrs in presence of CuCl2 by MTT assay; type: functional, cell-based; details: PANC-1, 48 h; in short: as §1
SW1990 [4] = assay: Cytotoxicity against human SW1990 cells assessed as reduction in cell viability measured after 48 hrs in presence of CuCl2 by MTT assay; type: functional, cell-based; details: SW1990, 48 h; in short: as §1
PANC-1 [5] = assay: Cytotoxicity against human PANC-1 cells assessed as reduction in cell viability measured after 48 hrs in presence of FeCl3 by MTT assay; type: functional, cell-based; details: PANC-1, 48 h; in short: as §1
SW1990 [6] = assay: Cytotoxicity against human SW1990 cells assessed as reduction in cell viability measured after 48 hrs in presence of FeCl3 by MTT assay; type: functional, cell-based; details: SW1990, 48 h; in short: as §1
[7] = Cytotoxicity against human H6C7 cells assessed as reduction in cell viability measured after 48 hrs by MTT assay; type: cell-based; details: H6C7, 48 h; in short: as §1
[8] = Cytotoxicity against human RWPE2 cells assessed as reduction in cell viability measured after 48 hrs by MTT assay; type: cell-based; details: RWPE2, 48 h; in short: as §1
[9] = Stability of compound in pH 5 PBS buffer measured after 5 to 24 hrs by RP-HPLC analysis; type: physicochemical; details: time 5-24 hrs
In short: (§2)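 Compound (1 µM) stirred at 37 °C either in PBS (pH 5.0, 7.4 or 10.0) containing 5% DMSO or in DMEM with 10% FBS. Aliquots were analysed by RP-HPLC (0.1% TFA water/methanol gradient, 256 nm) for remaining intact compound, up to 24 h.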

[10] = Stability of compound in pH 7.4 PBS buffer measured after 5 to 24 hrs by RP-HPLC analysis; type: physicochemical; details: time 5-24 hrs; in short: as §2
[11] = Stability of compound in pH 10 PBS buffer measured after 5 to 24 hrs by RP-HPLC analysis; type: physicochemical; details: time 5-24 hrs; in short: as §2
[12] = Stability of compound in DMEM with 10% fetal bovine serum measured after 5 to 24 hrs by RP-HPLC analysis; type: cell-free; details: time 5-24 hrs; in short: as §2
[13] = Metal chelating activity assessed as compound-Cu2+ complex formation measured after 40 mins by calcein dye based fluorescence assay; details: dose 10-50 µM
In short: (§3)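 Calcein (10 µM) in 50 mM HEPES was quenched by 10 µM CuCl₂ (or FeCl₃ for the Fe³⁺ arm). Chelator was added from DMSO stock to a final 10 or 50 µM and incubated 40 min at room temperature. Recovery rate was calculated from fluorescence (λex 485 / λem 520 nm); n = 3.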

[14] = Metal chelating activity assessed as compound-Fe3+ complex formation measured after 40 mins by calcein dye based fluorescence assay; details: dose 10-50 µM; in short: as §3
A549 = assay: Cytotoxicity against human A549 cells assessed as reduction in cell viability at 10 to 20 uM measured after 48 hrs by MTT assay; type: functional, cell-based; details: dose 10-20 µM
HeLa = assay: Cytotoxicity against human HeLa cells assessed as reduction in cell viability at 10 to 20 uM measured after 48 hrs by MTT assay; type: functional, cell-based; details: dose 10-20 µM
HepG2 = assay: Cytotoxicity against human HepG2 cells assessed as reduction in cell viability at 10 to 20 uM measured after 48 hrs by MTT assay; type: functional, cell-based; details: dose 10-20 µM
In short: (§4)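 MTT assay with 48 h compound exposure at 10 or 20 µM. Cells seeded 6 × 10⁴ per well and grown 24 h beforehand. MTT 4 h, DMSO solubilisation, A490 read. Percent cell death given as mean ± SD, n = 3.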

MCF7 = assay: Cytotoxicity against human MCF7 cells assessed as reduction in cell viability at 10 to 20 uM measured after 48 hrs by MTT assay; type: functional, cell-based; details: dose 10-20 µM; in short: as §4
PANC-1 [15] = assay: Cytotoxicity against human PANC-1 cells assessed as reduction in cell viability at 10 uM measured after 48 hrs by MTT assay; type: functional, cell-based; in short: as §4
PANC-1 [16] = assay: Cytotoxicity against human PANC-1 cells assessed as reduction in cell viability at 20 uM measured after 48 hrs by MTT assay relative to control; type: functional; in short: as §4
SW1990 [17] = assay: Cytotoxicity against human SW1990 cells assessed as reduction in cell viability at 10 to 20 uM measured after 48 hrs by MTT assay; type: functional, cell-based; details: dose 10-20 µM; in short: as §4
SW1990 [18] = assay: Induction of apoptosis in human SW1990 cells at 12 uM measured after 24 hrs by Annexin V-FITC/propidium iodide staining based flow cytometry; type: functional, cell-based
In short: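 SW1990 cells seeded 5 × 10⁵ per well and grown 24 h, then treated 24 h at 8 or 12 µM. Optional 1 h pretreatment with 20 mM NAC or 50 µM carboxyl-PTIO before 12 µM treatment. Cells stained with annexin V-FITC 15 min and PI 5 min at room temperature in the dark, then analysed by flow cytometry. Mean ± SD, n = 3.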

Row | SMILES | IC50 (PANC-1 [1]) | IC50 (SW1990 [2]) | IC50 (PANC-1 [3]) | IC50 (SW1990 [4]) | IC50 (PANC-1 [5]) | IC50 (SW1990 [6]) | IC50 [7] | IC50 [8] | Stabilty [9] | Stabilty [10] | Stabilty [11] | Stability [12] | Activity [13] | Activity [14] | Activity (A549) | Activity (HeLa) | Activity (HepG2) | Activity (MCF7) | Activity (PANC-1 [15]) | Activity (PANC-1 [16]) | further results
1 | O=C(c1ccc2cccc(OCc3ccc(B(O)O)cc3)c2n1)N1CCC(Oc2no[n+]([O-])c2S(=O)(=O)c2ccccc2)CC1 | 16.6 µM | 12.9 µM | 2.69 µM | 3.05 µM | 20.5 µM | 18.7 µM | > 50 µM | 30.1 µM | Stable | Stable | Stable | Stable |  |  |  |  |  |  |  |  | 
2 | CC1(C)OB(c2ccc(COc3cccc4ccc(C(=O)NCCCOc5no[n+]([O-])c5S(=O)(=O)c5ccccc5)nc34)cc2)OC1(C)C | 17.1 µM | 15.7 µM | 4.89 µM | 3.2 µM | 25.3 µM | 20.8 µM | 40.4 µM | 39.8 µM | Stable | Stable | Stable | Stable |  |  |  |  |  |  |  |  | 
3 | O=C(/C=C\c1ccc2cccc(O)c2n1)N1CCN(CCOc2no[n+]([O-])c2S(=O)(=O)c2ccccc2)CC1 |  |  |  |  |  |  |  |  |  |  |  |  | Dose-dependent effect | Dose-dependent effect | Active | Active | Active | Active | Active | Active | 
4 | O=C(/C=C/c1ccc2cccc(O)c2n1)NCCOc1no[n+]([O-])c1S(=O)(=O)c1ccccc1 |  |  |  |  |  |  |  |  |  |  |  |  | Dose-dependent effect | Dose-dependent effect | Active | Active | Active | Active | Active | Active | 
5 | O=C(NCCCOc1no[n+]([O-])c1S(=O)(=O)c1ccccc1)c1ccc2cccc(OCc3ccccc3)c2n1 |  |  |  |  |  |  |  |  |  |  |  |  |  |  |  |  |  |  |  |  | Activity (SW1990 [17]): inactive; Activity (SW1990 [18]): Active
6 | O=C(c1ccc2cccc(O)c2n1)N1CCN(CCOc2no[n+]([O-])c2S(=O)(=O)c2ccccc2)CC1 |  |  |  |  |  |  |  |  |  |  |  |  | Dose-dependent effect | Dose-dependent effect | Active | Active | Active | Active | Active | Active | 
